Data from ChEMBL document CHEMBL4396921, “Synthesis and Biological Activity of Peptide α-Ketoamide Derivatives as Proteasome Inhibitors” (ACS Med Chem Lett, 2019).
pIC50: −log10 of the molar value. Values belong to the compound of their own block, whether it stands above or below them. Residues, ends and D or L forms follow the SMILES beside them. *: point of attachment. Cbz = O=C(OCc1ccccc1)*

Experiments:
[1] = biological target: T1, Proteasome Macropain subunit MB1 (Homo sapiens, UniProt P28074); experiment: Inhibition of 20S proteosome beta 5 purified from human HCT116 cells using Suc-LLVY-AMC as substrate incubated for 30 to 120 mins by fluorimetry
T1 sequence (P28074 whole entry): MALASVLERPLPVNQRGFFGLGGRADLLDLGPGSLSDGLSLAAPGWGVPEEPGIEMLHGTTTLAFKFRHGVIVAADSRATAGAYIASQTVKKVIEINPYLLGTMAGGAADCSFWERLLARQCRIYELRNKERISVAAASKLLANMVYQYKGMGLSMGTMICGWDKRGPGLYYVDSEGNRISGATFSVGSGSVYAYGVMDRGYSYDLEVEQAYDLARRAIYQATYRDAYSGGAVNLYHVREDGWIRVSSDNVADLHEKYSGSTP
In short: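 Semipurified proteasomes were pretreated with compound at 0.01–100 μM in activity buffer. Fluorogenic AMC substrates were used: Z-LLE-AMC for PGPH (β1), Boc-LRR-AMC for T-L (β2) and Suc-LLVY-AMC for ChT-L (β5). IC50 reported as mean ± SEM of three independent experiments.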

[2] = system: HCT-116; experiment: Antiproliferative activity against human HCT116 cells assessed as reduction in cell viability incubated for 72 hrs by MTT assay; type: functional, cell-based; conditions: HCT-116, 72 h
In short: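 HCT116 human colorectal carcinoma cells exposed to compounds at 0.1–100 μM. IC50 for proliferation reported as mean ± SEM of three independent experiments.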

[3] = organism: Homo sapiens; experiment: Selectivity index, ratio of IC50 of 20S proteosome beta 1 purified from human HCT116 cells to IC50 of 20S proteosome beta 2 purified from human HCT116 cells
[4] = organism: Homo sapiens; experiment: Selectivity index, ratio of IC50 of 20S proteosome beta 5 purified from human HCT116 cells to IC50 of 20S proteosome beta 2 purified from human HCT116 cells
[5] = system: HCT-116; experiment: Induction of apoptosis in human HCT116 cells assessed as viable cells at 1 uM incubated for 72 hrs by annexin-V FITC and propidium iodide staining based flow cytometry relative to control; type: functional; conditions: HCT-116, 72 h, read-out: Activity
In short: (§1)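 HCT116 tumour cells cultured 48 or 72 h with or without compound at 1 μM. Cells were stained with Annexin V and propidium iodide. Annexin V+/PI− was scored as early apoptotic and Annexin V+/PI+ as late apoptotic. Percentages of cells were read from dot plots, with three experiments run.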

[6] = organism: Homo sapiens; experiment: Selectivity ratio of IC50 of 20S proteosome beta 1 purified from human HCT116 cells to IC50 of 20S proteosome beta 5 purified from human HCT116 cells
[7] = system: HCT-116; experiment: Induction of apoptosis in human HCT116 cells assessed as necrotic cells at 1 uM incubated for 48 hrs by annexin-V FITC and propidium iodide staining based flow cytometry relative to control; type: functional; in short: as §1
[8] = system: HCT-116; experiment: Induction of apoptosis in human HCT116 cells assessed as late apoptotic cells at 1 uM incubated for 72 hrs by annexin-V FITC and propidium iodide staining based flow cytometry relative to control; type: functional; in short: as §1
[9] = system: HCT-116; experiment: Induction of apoptosis in human HCT116 cells assessed as viable cells at 1 uM incubated for 48 hrs by annexin-V FITC and propidium iodide staining based flow cytometry relative to control; type: functional; conditions: HCT-116, 48 h, read-out: Activity; in short: as §1
[10] = organism: Homo sapiens; experiment: Selectivity ratio of IC50 of 20S proteosome beta 2 purified from human HCT116 cells to IC50 of 20S proteosome beta 5 purified from human HCT116 cells
[11] = system: HCT-116; experiment: Induction of apoptosis in human HCT116 cells assessed as early apoptotic cells at 1 uM incubated for 72 hrs by annexin-V FITC and propidium iodide staining based flow cytometry relative to control; type: functional; in short: as §1
[12] = system: HCT-116; experiment: Induction of apoptosis in human HCT116 cells assessed as early apoptotic cells at 1 uM incubated for 48 hrs by annexin-V FITC and propidium iodide staining based flow cytometry relative to control; type: functional; in short: as §1
[13] = system: HCT-116; experiment: Induction of apoptosis in human HCT116 cells assessed as necrotic cells at 1 uM incubated for 72 hrs by annexin-V FITC and propidium iodide staining based flow cytometry relative to control; type: functional; in short: as §1
[14] = system: HCT-116; experiment: Induction of apoptosis in human HCT116 cells assessed as late apoptotic cells at 1 uM incubated for 48 hrs by annexin-V FITC and propidium iodide staining based flow cytometry relative to control; type: functional; in short: as §1

- pIC50 [2]: 6.03
- pIC50 [1]: 7.25
SMILES: CC(C)C[C@H](NC(=O)OCc1ccccc1)C(=O)N[C@@H](CC(C)C)C(=O)N[C@@H](CC(C)C)C(=O)C(=O)NCc1ccc(F)cc1

- pIC50 [1]: 4.30
SMILES: CC(C)C[C@H](NC(=O)OCc1ccccc1)C(=O)N[C@@H](CC(C)C)C(O)C(=O)NCc1ccccc1 (stereo not given in full)

- pIC50 [1]: 6.32
SMILES: CC(C)C[C@H](NC(=O)OCc1ccccc1)C(=O)N[C@@H](CC(C)C)C(=O)N[C@@H](CC(C)C)C(=O)C(=O)N1CCOCC1

- pIC50 [2]: < 4.00
- pIC50 [1]: 4.91
SMILES: CC(C)C[C@H](NC(=O)OCc1ccccc1)C(=O)N[C@@H](Cc1ccc(O)cc1)C(=O)C(=O)NCc1ccccc1

- pIC50 [1]: < 4.00
SMILES: CC(C)C[C@H](NC(=O)OCc1ccccc1)C(=O)N[C@@H](CC(C)C)C(=O)N[C@@H](CC(C)C)C(O)C(=O)N1CCOCC1 (stereo not given in full)

- pIC50 [1]: < 4.00
SMILES: CC(C)C[C@H](NC(=O)OCc1ccccc1)C(=O)N[C@@H](CC(C)C)C(=O)N[C@@H](CC(C)C)C(O)C(=O)NCc1ccc(F)cc1 (stereo not given in full)

- pIC50 [1]: 4.15
SMILES: CC(C)C[C@H](NC(=O)OCc1ccccc1)C(=O)N[C@@H](Cc1ccc(O)cc1)C(O)C(=O)NCc1ccccc1 (stereo not given in full)

- pIC50 [2]: 5.07
- pIC50 [1]: 6.04
SMILES: CC(C)C[C@H](NC(=O)OCc1ccccc1)C(=O)N[C@@H](CC(C)C)C(=O)C(=O)NCc1ccccc1

- pIC50 [1]: 4.09
SMILES: CC(C)C[C@H](NC(=O)OCc1ccccc1)C(=O)N[C@@H](C(C)C)C(O)C(=O)NCc1ccccc1 (stereo not given in full)

- pIC50 [1]: 6.11
SMILES: CC(C)C[C@H](NC(=O)OCc1ccccc1)C(=O)N[C@@H](CC(C)C)C(=O)N[C@@H](CC(C)C)C(=O)C(=O)N1CCc2ccccc2C1

- pIC50 [1]: < 4.00
SMILES: CC(C)C[C@H](NC(=O)OCc1ccccc1)C(=O)N[C@@H](CC(N)=O)C(O)C(=O)NCc1ccccc1 (stereo not given in full)

- pIC50 [1]: 5.09
SMILES: CC(C)C[C@H](NC(=O)OCc1ccccc1)C(=O)N[C@@H](CC(C)C)C(=O)N[C@@H](CC(C)C)C(O)C(=O)Nc1cccc2ccccc12 (stereo not given in full)

More lines, now with the values behind:

SMILES: CC(C)C[C@H](NC(=O)OCc1ccccc1)C(=O)N[C@@H](CC(N)=O)C(=O)C(=O)NCc1ccccc1
- pIC50 [1]: < 4.00

SMILES: CC(C)C[C@@H](C=O)NC(=O)[C@H](CC(C)C)NC(=O)[C@H](CC(C)C)NC(=O)OCc1ccccc1 [MG-132] (Cbz-Leu-Leu-Leu-aldehyde)
- pIC50 [2]: 6.09

SMILES: CC(C)C[C@H](NC(=O)OCc1ccccc1)C(=O)N[C@@H](Cc1ccccc1)C(=O)C(=O)NCc1ccccc1
- pIC50 [1]: 4.29

SMILES: CC(C)C[C@H](NC(=O)OCc1ccccc1)C(=O)N[C@@H](Cc1cccc2ccccc12)C(O)C(=O)NCc1ccccc1 (stereo not given in full)
- pIC50 [1]: < 4.00

SMILES: CC(C)C[C@H](NC(=O)OCc1ccccc1)C(=O)N[C@@H](CC(C)C)C(=O)N[C@@H](CC(C)C)C(O)C(=O)N1CCc2ccccc2C1 (stereo not given in full)
- pIC50 [1]: < 4.00

SMILES: CC(C)C[C@H](NC(=O)OCc1ccccc1)C(=O)N[C@@H](Cc1ccccc1)C(O)C(=O)NCc1ccccc1 (stereo not given in full)
- pIC50 [1]: < 4.00

SMILES: CC(C)C[C@H](NC(=O)OCc1ccccc1)C(=O)N[C@@H](CC(C)C)C(=O)N[C@@H](CC(C)C)C(O)C(=O)NCc1ccccc1 (stereo not given in full)
- pIC50 [1]: 6.28

SMILES: CC(C)C[C@H](NC(=O)OCc1ccccc1)C(=O)N[C@H](C(=O)C(=O)NCc1ccccc1)C(C)C
- Ratio IC50 [3]: 7
- Ratio IC50 [4]: 30
- pIC50 [1]: 4.20

SMILES: CC(C)C[C@H](NC(=O)OCc1ccccc1)C(=O)N[C@@H](CC(C)C)C(=O)N[C@@H](CC(C)C)C(=O)C(=O)NCc1ccccc1
- pIC50 [2]: 6.11
- pIC50 [1]: 7.85

SMILES: CC(C)CNC(=O)C(O)[C@H](CC(C)C)NC(=O)[C@H](CC(C)C)NC(=O)[C@H](CC(C)C)NC(=O)OCc1ccccc1 (stereo not given in full)
- pIC50 [1]: < 4.00

SMILES: CC(C)C[C@H](NC(=O)OCc1ccccc1)C(=O)N[C@@H](CC(C)C)C(=O)N[C@@H](CC(C)C)C(=O)C(=O)Nc1cccc2ccccc12
- pIC50 [2]: > 7.00
- viability at 1 µM [5]: 27.1%
- Ratio IC50 [6]: 8200
- Activity [7]: 2.77%
- Activity [8]: 59.4%
- viability at 1 µM [9]: 45.1%
- Ratio IC50 [10]: > 14200
- Activity [11]: 11.3%
- pIC50 [1]: 8.15
- Activity [12]: 22.6%
- Activity [13]: 2.29%
- Activity [14]: 29.5%

SMILES: CC(C)CNC(=O)C(=O)[C@H](CC(C)C)NC(=O)[C@H](CC(C)C)NC(=O)[C@H](CC(C)C)NC(=O)OCc1ccccc1
- pIC50 [2]: 6.09
- viability at 1 µM [5]: 48.8%
- Activity [7]: 1.53%
- Activity [8]: 38.8%
- viability at 1 µM [9]: 55.4%
- Activity [11]: 10.5%
- pIC50 [1]: 7.92
- Activity [12]: 20.7%
- Activity [13]: 1.91%
- Activity [14]: 22.3%
